In the EternaBench riboswitch data:

Tested on: MS2 coat protein
Assay: apparent Kd, MS2 coat protein; higher = weaker binding; RNA-MaP array; FMN 200 µM where present
Summary of the method: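 Green signal was scaled to red-channel RNA signal and control-cluster median Fmax, and the apparent Kd was taken as the median of filtered per-cluster binding-curve fits. The binding series used SNAP-549-labelled MS2 coat protein from 0.7 or 1.5 nM, doubling to 3 µM, on designs transcribed by stalled E. coli RNA polymerase on Illumina sequencing-chip clusters. Each series ran without and then with constant ligand in 100 mM Tris-HCl pH 7.5, 80 mM KCl, 4 mM MgCl2, BSA, DTT, yeast tRNA and Tween-20.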

[1] = designed as: ON switch for flavin mononucleotide, no ligand
[2] = ligand present: flavin mononucleotide, designed as: ON switch for flavin mononucleotide
[3] = designed as: OFF switch for flavin mononucleotide, no ligand
[4] = ligand present: flavin mononucleotide, designed as: OFF switch for flavin mononucleotide

Sequence	apparent Kd [1] [nM]	apparent Kd [2] [nM]	apparent Kd [3] [nM]	apparent Kd [4] [nM]
AUAGCUCUCUAGAAGGACCAAGCAGUAUACCAUCAGGUAUAUACGCUAGGUAGGAUAUGGGACAUGAGGAUCACCCAUGUGUAG	53.9	33.9	–	–
AGUGUCAUCGAGAAGGCCUCAACAUGAGGAUCACCCAUGUUGUUACAUGGGAGGAUAUCGAUGAUACAGCUACGUUUCGUAGCA	1010	137	–	–
CUUUUGUGAGGAUAUUCGUAGUAGGGUCAUGGUACUAUUACGGAGAAGGCACAUGAGGAUCACCCAUGUUCCUU	–	–	15.4	45.1
GCUGCAUAGGCAGGAUAUGCAAAAGCAGAUGCAAAGCAUCUGCAAUAAACAUGAGGAUCACCCAUGUAGAAGGGCCUGUGCAGU	–	–	20.8	19.4
UUUGCAUGACGAGGAUAUCAUUUAUUUCUUGAUUGAGAAGGCGUUCUUUUUAAUACCUAACAUGAGGAUCACCCAUGUGACAGU	17.9	13.2	–	–
CCUAGAUAGGGAGGAUAUCACGACCAUCCCGGCGAUCCAACUACAUGAGGAUCACCCAUGUGGUGUGAGAAGGCCCAAUAAUAG	–	–	220	75.4
UAUUUGUGAGGAUAUGAGUCGUAGAACAAUAGUACUACGUCUCAGAAGGUACAUGAGGAUCACCCAUGUUCCUC	–	–	19	28
AAAGUGUGAAGCAGGGUGCUACAUGAGGAUCACCCAUGUCGGAGAAGGGCGCCGUUUCGCAGGGUGUAGGAUAUCUGGCGUGCA	–	–	132	109
UGUGUAACGGAGGAUAUAGGACUUCAACGAAGACUAGAAGGCCGAACAUGAGGAUCACCCAUGUGGUCCUCCGU	–	–	11.9	14.9
ACAUGCAUAGCGAUAUGAUCGAGAGAUCAUGUCGCUUAAAAUAGAAGGACAUGAGGAUCACCCAUGUAGGAUAUGGGAGCAUGA	25.8	11.7	–	–
CCUGUGUGAGGAUAUCUACGCCAUGUCUUUGACAUGGCGCAAGAGAAGGCACAUGAGGAUCACCCAUGUACUUC	–	–	22.6	135
UGGUGAAGUGUAGGAUAUGGAGGUGGGUUUUGGCCAGAAGGACAUGAGGAUCACCCAUGUGGUAGAGGGUUGGUGGUGGCUCGU	–	–	23.9	21.4
UGGUACUACGGAGGAUAUGGGAAGAUACAUGAGGAUCACCCAUGUUUAAGAAUGCCGAGAGGCAACUAGAAGGCCCUAGUACCU	401	25.2	–	–
CACGUCCUCACAGGAUAUGCUGGACUUUGUCCAGCAGAAGGGUGACAUGAGGAUCACCCAUGUAAAAGGACGUGUAUAUUUAAU	515	41.5	–	–
AGCUAUUACGAAGGAUAUUGUGACAUGAGGAUCACCCAUGUUUUCAUGAUUAAUUGUGAUCACGUCGAGAAGGUUGUACUAACA	52.4	54.5	–	–
CCGGAAAUGCAGGAUAUCGUAUCGGAUACGAUACGAGAAGGGUAUACAUGAGGAUCACCCAUGUGUCCUCCCGG	–	–	38.3	109
GGAACUCAUGUAGGAUAUGCAUGGCGAAGCUACGCAGAAGGACAUGAGGAUCACCCAUGUUCUAGCGUCUGGAGACAGAUGCAA	–	–	174	126
GGUACUCAAAGAGUACAAGAAAGAACAUGAGGAUCACCCAUGUAGGAUAUGCUACUCAAAGAGUAGCAGAAGGACAUGUGCAGC	–	–	30.6	103
UUGAUUAUACAAGGAUAUCAAUUGUAUACAAGUCAUACAUGAGGAUCACCCAUGUUUUAUUUUUUUGAGAAGGUGUAUUGUCAG	38.9	24	–	–
GGAUUUACUGAGGAUAUUGCAUUACCCGAUUGAUAAGAAGGCAGAACAUGAGGAUCACCCAUGUGGGUAGUCAA	–	–	17.4	16.4
GGUUAUUGCAAGGAUAUGCUUUUUUUUUAUAUUGCAGAAGGUGCAACAUGAGGAUCACCCAUGUUGGAGGGAUU	–	–	30.9	59.5

Sequence	apparent Kd [1] [nM]	apparent Kd [2] [nM]	apparent Kd [3] [nM]	apparent Kd [4] [nM]
UGUCGGAGCAGAGGAUAUUACAUGAGGAUCACCCAUGUAUGAACCAAUAGCUGGAAACAGCAAUGUAAGAAGGCUGCACCGACA	–	–	12.6	178
CUGUGACGGUGCGCAAGUGGACGGAGAAGGGACACAUGAGGAUCACCCAUGUGGGCCUGCUAUUGUCAGGAUAUCCGUUCGUAC	–	–	6.26	6.62
AUACAUGAGGAUCACCCAUGUUACUGGGUCUAUAUAGAACGUAGAAGGAUGUAUUUAAGAAUAACAUAGGAUAUACUUUAUAGU	–	–	60.4	38.2
CGGUCCCAUGUGAGGAUAUCGGAGCGAAAAUACUGCGAGAAGGUACAUGAGGAUCACCCAUGUCUCCUAUUGCC	–	–	16.5	32.5
CGUGUUGACGAAGGAUAUGGAUACAUGAGGAUCACCCAUGUAUAUUUUGUGAUCAUAUUUAUGAUCCAGAAGGUCGUUGACACG	–	–	56.9	131
GCAGACGUAGUGAGGAUAUGCUCUACCUCGGUAGAGCAGAAGGCACAUGAGGAUCACCCAUGUGGCUCCUCUGC	–	–	16.2	25.1
UUCAUCAAGGAAGGAUAUCUAUAUCCAACAUGAGGAUCACCCAUGUUGAGGAUCACCCAUGUAAAGGAGAAGGUUCAUAUAACU	58.1	50.7	–	–
AUAUCUAUGUAAGGAUAUAGAUGGUAUACGCCUCCGACAUGAGGAUCACCCAUGUUAUAUUUUGUCUAGAAGGUACAUUGUCGG	383	305	–	–
CAGAGGAUGUAAGGAUAUCGUCAGGAUAACUGACGAGAAGGUACAUGAGGAUCACCCAUGUAACUCUAAUAAUAAUAACCUCUG	–	–	11.7	17.3
UGCAGACGAGGAUAUGAUGUCAUAGACAUGAGGAUCACCCAUGUGAUCAAUUAAUUAAGAUCAGAAGGCGUCUGCA	–	–	315	218
GCGUACAUCGGAGGAUAUCAUGUAAAUACAUGAGGAUCACCCAUGUCGAUGGAGACAUCGGAGAUUGAGAAGGCCGAUGUACCG	157	8.42	–	–
CGGAAACAAGGAUAUACAUGAGGAUCACCCAUGUCGCUAACUGCGCUCUUGUGAUCCGGUAGAAGGUGUGAAUA	–	–	29.8	41
UGUGUUAUCGGAGGAUAUCGAUAUCAAACAUGAGGAUCACCCAUGUUGAGGAUCACCCAUGUCUACGAGAAGGCCGGCGUACUC	45.2	50.6	–	–
UAUUACAGAUAAGGAUAUCGACAUGAGGAUCACCCAUGUAUUUGGGAAUGUUUACUGAAUUCUUACGAGAAGGUAUACGUACUU	–	–	154	118
UGCCGUAGAGGAUAUACAUUGAAUUAGAUUCAUGUAAAACUACAUGAGGAUCACCCAUGUAGAAGGCUAUGGCU	–	–	16.6	24.5
ACCGAAUGAACAUGAGGAUCACCCAUGUACACGAAAGUGAAUGAGGAUAUCGAUAGCAAAGCUAUCGAGAAGGCAUGGGUCGGU	565	144	–	–
GUCAGCUCGUGAGGAUAUACAACACUGCUUCGGCAGUUUAUUAAGAUCACAUGAGGAUCACCCAUGUAGAAGGCACGAGCUGAU	–	–	14.4	264
GGGUACAUCGGAGGAUAUCAUGUAAAUACAUGAGGAUCACCCAUGUCGAUGGAGACAUCUGAGAUUGAGAAGGCCGAUGUACCG	19.4	6.45	–	–
AACAGUACAGGAUAUACAUGAGGAUCACCCAUGUGAGAAUUUAGCAGCGUACCACACAGUAGAAGGGUAAUGGA	–	–	28.2	25.5
UCGAACUUUCAUGAAAUUCGCACAUGAGGAUCACCCAUGUACGAGGAUAUGUACUUAAACGGCUAACAGAAGGCGUACUGGGCA	–	–	105	71.8
AAGAAGUCAGGAUAUCCAGCUCGUCACUUGCGUGAUGAGUUGGAGAAGGGACAUGAGGAUCACCCAUGUAAAGG	–	–	202	230
